Assay [1] is described as follows: inhibitors of TNFa-induced NFkB p65 translocation, primary screen, imaging, HUVEC, MLSMR starter and 10KST1 sets (AID 438;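 active means inhibition above 20% together with a positive visual image hit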;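 further: compound added about 3h40 before a 20 min TNFalpha stimulation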;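 on inhibition: signal is the nuclear over cytoplasmic p65 intensity ratio per well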). To be noted: HUVEC TNFa-induced p65 nuclear translocation; cell count: measured here: nuclei count (cytotoxicity indicator), at 2.08 µM; inhibition: at 2 µM, stronger effect = higher value, 0% TNFa-plus-vehicle, 100% no-TNFa wells.
Assay [2] is described as follows: inhibitors of mutant huntingtin aggregation, primary screen, imaging, exon1htt(103Q)mCFP cells, high-content imaging (AID 483;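 active means visual image review flags a hit and inhibition of aggregation exceeds 20%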;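 further: compound exposure lasted 3 days before fixation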;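 on nuclei count: percent of the per-plate median nuclei count of sample wells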). To be noted: exon1htt(103Q)mCFP cell line, aggregate imaging, at 2 µM; inhibition of aggregation: stronger effect = higher value; nuclei count: measured here: cell count, toxicity.
The nature of assay [3]: inhibitors of E-selectin induction by TNFa, primary screen, imaging, HUVEC, immunofluorescence, MLSMR starter and 10KST1 sets (AID 487).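 On inhibition: signal is fraction of cell area covered by stained E-selectin grains.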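 On nuclei count: 100% = median nuclei count of all wells on the same plate.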 The following applies: HUVEC TNFalpha-induced E-selectin immunofluorescence imaging, at 2 µM; inhibition: stronger effect = higher value; nuclei count: measured here: cell number, toxicity.
Assay [4] deals with Voltage-gated potassium channel subunit beta-2 (Rattus norvegicus) (UniProt P62483). Put plainly: KvBeta enzyme negative modulators, primary screen, biochemical, NADPH fluorescence (AID 622;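 active means fluorescence slope higher than the sample average by over 3 SD, cut at about -0.22 in these data, passing the limit was not always enough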;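 further: slope of raw intensity against log time taken from 70 to 1610 s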). To be noted: recombinant KvBeta, 4-cyanobenzaldehyde reduction, at 10 µM, stronger effect = higher value.
Voltage-gated potassium channel subunit beta-2 (Rattus norvegicus), sequence (P62483 whole entry, looked up): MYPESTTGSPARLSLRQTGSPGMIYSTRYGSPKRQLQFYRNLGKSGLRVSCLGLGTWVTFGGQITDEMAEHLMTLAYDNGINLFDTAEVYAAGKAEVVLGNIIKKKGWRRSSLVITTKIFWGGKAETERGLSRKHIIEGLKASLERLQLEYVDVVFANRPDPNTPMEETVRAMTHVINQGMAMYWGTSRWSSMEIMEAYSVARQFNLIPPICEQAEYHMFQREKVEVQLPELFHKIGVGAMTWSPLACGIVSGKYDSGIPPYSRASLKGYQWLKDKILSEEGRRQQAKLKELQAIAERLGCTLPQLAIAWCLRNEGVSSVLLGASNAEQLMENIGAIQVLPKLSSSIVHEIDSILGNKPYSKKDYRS
Assay [5] has the same target. Nature of the assay: KvBeta positive modulators, primary screen, biochemical, NADPH fluorescence (AID 623;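 active means NADPH fluorescence slope more negative than the mean of all samples by about 3 SD, 99.7% confidence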;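 further: fluorescence intensity change per second fitted from 20 to 320 s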). To be noted: Recombinant KvBeta, NADPH fluorescence decrease slope, 10 min; at 10 µM; stronger effect = lower value.
The target in assay [6] is Alpha-2C adrenergic receptor (Homo sapiens) (UniProt P18825). Nature of the assay: modulators of alpha2C/GIRK thallium flux, primary screen, cell-based, HEK293 alpha2C/GIRK1/2 (AID 624;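 active means fluorescence slope after compound addition differing from the mean of all screened samples at 99.7% confidence, in either direction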;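 further: slope of fluorescence ratio to pre-addition baseline per second over 15 to 24 s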). To be noted: thallium flux BTC fluorescence, at 10 µM, actives lie on both sides.
Alpha-2C adrenergic receptor (Homo sapiens), sequence (P18825 whole entry, looked up): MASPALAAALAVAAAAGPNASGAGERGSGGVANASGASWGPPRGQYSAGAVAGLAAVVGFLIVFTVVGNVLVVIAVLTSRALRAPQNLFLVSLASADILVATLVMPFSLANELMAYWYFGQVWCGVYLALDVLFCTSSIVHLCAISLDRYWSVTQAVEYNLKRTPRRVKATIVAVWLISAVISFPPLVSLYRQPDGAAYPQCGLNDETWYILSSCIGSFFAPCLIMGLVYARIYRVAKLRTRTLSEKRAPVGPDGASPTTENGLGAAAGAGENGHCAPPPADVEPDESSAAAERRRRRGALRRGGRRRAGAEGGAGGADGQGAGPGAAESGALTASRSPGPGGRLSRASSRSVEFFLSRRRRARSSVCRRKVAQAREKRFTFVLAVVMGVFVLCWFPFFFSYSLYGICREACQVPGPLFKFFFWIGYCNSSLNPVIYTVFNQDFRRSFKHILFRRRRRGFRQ
The nature of assay [7]: inhibitors of larval lipid processing in zebrafish, primary screen, whole organism, PED6 fluorescence, gall bladder and intestine (AID 686;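 active means a full or partial loss of lipid-probe fluorescence in the fish gall bladder, intestine or both, judged by eye; inactive means no fluorescence loss, or compound toxic to the fish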;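 further: signal comes from phospholipase A2 cleavage of quenched PED6 carried via bile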). To be noted: Zebrafish larvae PED6 lipid processing, fluorescence scoring; screened at 20 µM (by protocol). The method, boiled down: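 Doses: 20 µM single dose. Test system: live zebrafish larvae aged 5-7 days, whole organism. Quantity: five larvae per well. Measured by: By-eye fluorescence microscopy. Reagent: ingested quenched lipid PED6 at 100 nM. Read-out: visual per-well fluorescence inhibition score. Times: overnight exposure of larvae to compound plus PED6.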

Assay [8] can be described thus: inhibitors of Sendai virus-induced IRF3 signaling, primary screen, TLR/RLR signaling modifier project, cell-based, Sendai virus stimulus, luciferase, 10K MLSCN set (AID 602276;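 active means inhibition at or above 50% at 10 µM; inactive means inhibition below 50%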;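 further: firefly luciferase from ISG56 promoter only with Renilla not read in this screen; 0% = Sendai virus plus DMSO and 100% = medium plus DMSO without virus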). The following applies: HEK293 RL24 IRF3 luciferase reporter, at 10 µM, stronger effect = higher value. On the technique in general: In a reporter assay the amount or activity of a reporter protein is the signal.

The nature of assay [9]: inhibitors of poly I:C-induced TLR3 signaling, primary screen, cell-based, poly I:C stimulus, luciferase, 10K MLSCN set (AID 602277;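 active means inhibition of the reporter signal at or above 50%; inactive means inhibition below 50%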). The following applies: HEK293-TLR3 RL24 IRF3 luciferase reporter, at 10 µM, stronger effect = higher value.

Calls of active or inactive are those of the source.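 How the source made its calls, unless noted: active means visually confirmed hit in the image check and inhibition above 20%; inconclusive means visually confirmed hit but inhibition not above 20%; inactive means no visual hit in the image check.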

A word on the inhibition: it is the drop in the measured response relative to a control, in per cent. As for `O=C(NC1CCCCCCC1)C1CCN(c2nc3ccccc3o2)CC1`, the cell count in [1] worked out at 737. For the same compound, the inhibition in assay [1] is -10.2% (inactive); in assay [3], -34.9% (inactive); in assay [8] it was 6.61% (inactive); in assay [9] it was -11.1% (inactive). In addition, the inhibition of aggregation in [2] is 9.4% (inactive). In addition, the nuclei count in [2] was 94.8%; in [3], 116%. In addition, in assay [4], the fluorescence slope was -0.334 (inactive). Moreover, the NADPH fluorescence slope in [5] was 8.8e-06 (inactive). Besides, the slope in assay [6] is 0.0059 (inactive). Further, the compound was classed as inactive in [7].

Regarding `COc1ccc(C)cc1-n1nnnc1SC/C(O)=C(\C#N)c1nc2ccccc2[nH]1`, in [1], the cell count was found to be 614. In addition, the inhibition was 5.1% (inactive) in assay [1], -42.5% (inactive) in assay [3], 15.6% (inactive) in [8] and 27% (inactive) in [9]. For the same compound, the inhibition of aggregation in [2] is -491% (inactive). The figures for the nuclei count in assay [2] and in assay [3] were 42.2% and 104%, respectively. Also, the fluorescence slope in [4] was -0.431 (inactive). Moreover, the NADPH fluorescence slope in [5] is -3.4e-05 (inactive). In [6], the slope is 0.00627 (inactive). Moreover, the outcome in assay [7] is “active; weak signal in gallbladder only”.

As for `CS(=O)(=O)N(CC(=O)Nc1ccc2c(c1)OCO2)Cc1ccc(Cl)cc1`, in [1], the cell count was determined as 303. Besides, the inhibition is 8.9% (inactive) in assay [1], -20.4% (inactive) in [3], 11.9% (inactive) in assay [8] and 17.7% (inactive) in assay [9]. Further, the inhibition of aggregation in assay [2] was -3.1% (inactive). Moreover, the nuclei count in [2] came out at 92%; in assay [3], 88.8%. Further, the fluorescence slope in assay [4] is -0.428 (inactive). Besides, in [5], the NADPH fluorescence slope is -6.6e-05 (inactive). Further, the slope in assay [6] is 0.00445 (inactive). For the same compound, in assay [7], the call was inactive.

Regarding `O=C(CN1C(=O)c2ccccc2C1=O)Nc1ccc(S(=O)(=O)NCC2CCCO2)cc1` (stereo unspecified), the cell count in assay [1] was 389. Besides, the inhibition in [1] is -6% (inactive); in assay [3], -52.4% (inactive); in [8], -1.96% (inactive); in assay [9] it was 98.2% (active). Moreover, the inhibition of aggregation in assay [2] is -2.4% (inactive). The nuclei count in assay [2] worked out at 93.4%; in assay [3], 107%. Besides, the fluorescence slope in assay [4] was -0.412 (inactive). The NADPH fluorescence slope in assay [5] is -2.5e-05 (inactive). Besides, in [6], the slope is 0.00503 (inactive). Besides, the call in [7] was inactive.

For the compound `CC(C)(C)NC(=O)CN(Cc1cccs1)C(=O)c1csnn1`, the cell count in [1] came out at 570. For the same compound, the inhibition in assay [1] is 12.9% (inactive); in assay [3], 20.6% (inactive); in assay [8] it was 11.9% (inactive); in [9], 16.1% (inactive). Moreover, the inhibition of aggregation in assay [2] was 34.6% (active). In addition, the nuclei count turned out to be 85% in assay [2] and 89.9% in assay [3]. In addition, the fluorescence slope in assay [4] was -0.431 (inactive). The NADPH fluorescence slope in assay [5] was -4.2e-05 (inactive). Further, the slope in assay [6] was 0.00455 (inactive). In assay [7], the compound was classed as inactive.

Turning to `Cc1ccc(S(=O)(=O)N2CCN(C(=O)N3CCOCC3)C2C)cc1` (stereo unspecified), the cell count in assay [1] came out at 469. The inhibition in assay [1] is 7.3% (inactive); in assay [3], -48.1% (inactive); in assay [8], 11.8% (inactive); in assay [9], 45.8% (inactive). In addition, the inhibition of aggregation in assay [2] was 12.7% (inactive). Also, the results for the nuclei count in [2] and in assay [3] were 102% and 108%, respectively. Further, in assay [4], the fluorescence slope was -0.439 (inactive). In addition, the NADPH fluorescence slope in [5] was -5.1e-05 (inactive). For the same compound, the slope in assay [6] was 0.00556 (inactive). In addition, the compound was called inactive in assay [7].

In the case of `CCCc1cc(=O)oc2cc(C)cc(OC(=O)c3ccco3)c12`, the cell count in assay [1] was 298. In addition, the inhibition in assay [1] is -9% (inactive); in assay [3], -170% (inactive); in assay [8], -12.5% (inactive); in assay [9], -18.4% (inactive). Further, in [2], the inhibition of aggregation is 14.4% (inactive). The results for the nuclei count in [2] and in [3] were 86% and 108%, respectively. Besides, the fluorescence slope in assay [4] is -0.399 (inactive). The NADPH fluorescence slope in assay [5] was -3.5e-05 (inactive). Also, the slope in assay [6] was 0.00456 (inactive). In addition, in assay [7], the compound was classed as inactive.

For `O=C(Nc1ccc(-c2nc3ncccc3o2)cc1)c1ccc(Br)o1`, in assay [1], the cell count worked out at 340. The inhibition was 25.6% (inactive) in [1], 8.6% (inactive) in [3], -28.6% (inactive) in [8] and -98.2% (inactive) in assay [9]. Further, the inhibition of aggregation in assay [2] was -3.8% (inactive). The results for the nuclei count in assay [2] and in [3] were 89.7% and 100%, respectively. In addition, the fluorescence slope in assay [4] is -0.125 (active). Also, the NADPH fluorescence slope in [5] was -3.3e-06 (inactive). Besides, the slope in [6] is 0.00525 (inactive). For the same compound, the outcome in assay [7] was inactive.

On to `O=C(NCCCN1CCN(Cc2ccccc2)CC1)C1CCN(c2nnc(-n3cccc3)s2)CC1`, for which the cell count in [1] was 336. The inhibition is -11.8% (inactive) in assay [1], -119% (inactive) in assay [3], -19.7% (inactive) in assay [8] and -72% (inactive) in assay [9]. In assay [2], the inhibition of aggregation is -22.5% (inactive). For the same compound, the figures for the nuclei count in assay [2] and in assay [3] were 103% and 126%, respectively. Moreover, the fluorescence slope in assay [4] was -0.393 (inactive). Moreover, the NADPH fluorescence slope in assay [5] was -5e-05 (inactive). For the same compound, the slope in [6] is 0.00457 (inactive). Further, the result in assay [7] was inactive.

On to `O=P(CCNCc1ccco1)(c1ccccc1)c1ccccc1`, for which, in assay [1], the cell count amounted to 322. Moreover, the inhibition was 9.5% (inactive) in [1], 1.5% (inactive) in assay [3], 139% (active) in assay [8] and 91.3% (active) in assay [9]. Further, the inhibition of aggregation in assay [2] was -14.2% (inactive). Moreover, the nuclei count amounted to 107% in [2] and 112% in assay [3]. For the same compound, in [4], the fluorescence slope was -0.382 (inactive). The NADPH fluorescence slope in assay [5] was -2.4e-05 (inactive). Moreover, in [6], the slope is 0.00716 (inactive). Besides, in assay [7], the result was inactive.

On to `COc1ccccc1NC(=O)CSc1nnc(Cn2nnc(-c3ccccc3)n2)n1-c1ccccc1`, for which the cell count in [1] is 644. For the same compound, the inhibition in assay [1] was -12.5% (inactive); in [3], -50.5% (inactive); in [8], 19.9% (inactive); in [9], 14.5% (inactive). For the same compound, the inhibition of aggregation in assay [2] was 5.6% (inactive). The nuclei count worked out at 104% in assay [2] and 119% in assay [3]. The fluorescence slope in [4] is -0.452 (inactive). Moreover, the NADPH fluorescence slope in assay [5] was -5.2e-05 (inactive). The slope in assay [6] is 0.00589 (inactive). The call in [7] was inactive.

As to `Cc1occc1C(=O)Nc1ccc(S(=O)(=O)N2CCN(C)CC2)cc1`, the cell count in [1] stood at 318. In addition, the inhibition in [1] was 1% (inactive); in [3], -42.1% (inactive); in assay [8], 15.9% (inactive); in assay [9], 16.1% (inactive). Also, the inhibition of aggregation in assay [2] was -23.8% (inactive). For the same compound, the nuclei count worked out at 95.5% in assay [2] and 107% in assay [3]. In addition, in assay [4], the fluorescence slope was -0.44 (inactive). The NADPH fluorescence slope in assay [5] was -1.3e-05 (inactive). In addition, in assay [6], the slope was 0.00548 (inactive). Moreover, the outcome in assay [7] was inactive.

For the compound `O=C(CSc1nnc(-c2ccc(Br)cc2)n1C1CCCCC1)N1CCCC1`, in assay [1], the cell count turned out to be 306. The inhibition in [1] is -17.8% (inactive); in assay [3], 4.3% (inactive); in assay [8], -3.56% (inactive); in [9], -4.51% (inactive). For the same compound, the inhibition of aggregation in assay [2] was 5.3% (inactive). Besides, the nuclei count in assay [2] is 101%; in assay [3], 81.3%. Moreover, the fluorescence slope in assay [4] was -0.371 (inactive). The NADPH fluorescence slope in [5] is 1.5e-05 (inactive). In assay [6], the slope was 0.00599 (inactive). In addition, the compound was called inactive in [7].

Source of the values: PubChem BioAssay.
